This is an account of results in ChEMBL document CHEMBL4251698, “Mitigating the Metabolic Liability of Carbonyl Reduction: Novel Calpain Inhibitors with P1' Extension” (ACS Med Chem Lett, 2018).

Data set [1] addresses T1, Calpain-1 catalytic subunit (Homo sapiens, UniProt P07384).
T1 sequence (P07384 whole entry): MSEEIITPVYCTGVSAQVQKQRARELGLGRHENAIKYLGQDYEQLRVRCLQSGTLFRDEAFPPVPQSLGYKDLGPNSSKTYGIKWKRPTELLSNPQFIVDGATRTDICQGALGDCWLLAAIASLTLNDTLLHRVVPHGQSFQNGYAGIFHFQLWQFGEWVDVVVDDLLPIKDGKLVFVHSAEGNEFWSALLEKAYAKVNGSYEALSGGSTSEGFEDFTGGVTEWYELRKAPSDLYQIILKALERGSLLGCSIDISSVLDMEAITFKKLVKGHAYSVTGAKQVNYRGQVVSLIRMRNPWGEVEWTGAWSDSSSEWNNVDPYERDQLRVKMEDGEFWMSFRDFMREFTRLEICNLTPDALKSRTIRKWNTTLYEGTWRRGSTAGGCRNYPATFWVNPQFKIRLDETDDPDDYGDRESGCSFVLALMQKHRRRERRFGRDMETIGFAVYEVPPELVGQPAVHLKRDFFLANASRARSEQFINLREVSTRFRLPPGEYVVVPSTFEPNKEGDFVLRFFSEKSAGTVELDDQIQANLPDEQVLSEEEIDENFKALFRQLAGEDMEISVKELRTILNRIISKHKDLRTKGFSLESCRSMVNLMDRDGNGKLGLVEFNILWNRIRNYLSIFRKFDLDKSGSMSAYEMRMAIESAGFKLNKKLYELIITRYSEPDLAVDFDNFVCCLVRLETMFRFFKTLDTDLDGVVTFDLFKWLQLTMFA
Description: Inhibition of human erythrocyte calpain 1 using Suc-Leu-Tyr-AMC as substrate by fluorescence assay.

Data set [2] in a line: Intrinsic clearance in human liver cytosol at 0.5 uM measured after 15 mins in presence of NADPH by spectrometric method. The settings on record: read-out: CLH. The format is ADME, subcellular. The method in brief: (§1)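 Test compound incubated with monkey or human liver cytosol and percent parent lost over time followed. Intrinsic clearance calculated from this depletion, in µL/min/mg; ranges adjusted to hepatic plasma flow of the species.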

Data set [3] in a line: Clearance in rat hepatocytes. It counts as ADME, cell-based, Hepatocyte.
The nature of data set [4]: Clearance in human hepatocytes. It counts as ADME, cell-based, Hepatocyte.
A short description of data set [5]: Intrinsic clearance in cynomolgus monkey liver cytosol at 0.5 uM measured after 15 mins in presence of NADPH by spectrometric method. To be noted: read-out: CLH. It counts as ADME, subcellular, Macaca fascicularis. The method in brief:
as §1

Data set [6] can be described thus: Inhibition of calpain in rat hippocampal slices assessed as reduction in NMDA-induced intracellular spectrin cleavage. The format is cell-based. The procedure, abridged: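 Rat hippocampal slice cultures were challenged with NMDA. The read-out was prevention of intracellular spectrin cleavage, and IC50 values were derived.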

Some results are limits rather than exact numbers.

On to `O=C(NOC1CCCC1)C(=O)C(Cc1ccccc1)NC(=O)c1cccnc1-n1ccc(-c2ccccc2)n1` (stereo not given), for which, in data set [1], the affinity, expressed as Ki, was 0.12 µM.
Consider `CCONC(=O)C(=O)C(Cc1ccccc1)NC(=O)c1cccnc1-n1ccc(-c2ccccc2)n1` (stereo not given), for which the microsomal CLint at […], 0.5 µM in data set [2] and in data set [5] was below 1 µL/min/mg throughout. Besides, the CLH in data set [3] was found to be 32 µL/min/mg; in data set [4] it was 10 µL/min/mg. Moreover, the Ki in data set [1] was determined as 0.11 µM.
Turning to `O=C(NC1CC1)C(=O)C(Cc1ccccc1)NC(=O)c1cccnc1-n1ccc(-c2ccccc2)n1` (stereo not given), the IC50 in data set [6] was 0.75 µM. The molecule also registered a Ki in data set [1] of 0.205 µM.
`O=C(NOC1CCC1)C(=O)C(Cc1ccccc1)NC(=O)c1cccnc1-n1ccc(-c2ccccc2)n1` (stereo not given) displayed an inhibition constant (Ki) in data set [1] of 0.15 µM.
On the same count and under the same terms, under `CC1(NC(=O)C(=O)C(Cc2ccccc2)NC(=O)c2cccnc2-n2ccc(-c3ccccc3)n2)CC1` (stereo not given) stands above 5 µM.
Same read-out and setting: under `O=C(NOCCN1CCOCC1)C(=O)C(Cc1ccccc1)NC(=O)c1cccnc1-n1ccc(-c2ccccc2)n1` (stereo not given) stands 0.265 µM; under `O=C(NCc1ccccc1)C(=O)C(Cc1ccccc1)NC(=O)c1cccnc1-n1ccc(-c2ccccc2)n1` (stereo not given), 0.11 µM; under `CC(C)ONC(=O)C(=O)C(Cc1ccccc1)NC(=O)c1cccnc1-n1ccc(-c2ccccc2)n1` (stereo not given), 0.22 µM.
On the same count and under the same terms, under `CCCONC(=O)C(=O)C(Cc1ccccc1)NC(=O)c1cccnc1-n1ccc(-c2ccccc2)n1` (stereo not given) stands 0.075 µM; under `O=C(NCc1nc2ccccc2o1)C(=O)C(Cc1ccccc1)NC(=O)c1cccnc1-n1ccc(-c2ccccc2)n1` (stereo not given), 0.21 µM; under `O=C(NCC1CC1)C(=O)C(Cc1ccccc1)NC(=O)c1cccnc1-n1ccc(-c2ccccc2)n1` (stereo not given), 0.55 µM.
In data set [1], `C=CCONC(=O)C(=O)C(Cc1ccccc1)NC(=O)c1cccnc1-n1ccc(-c2ccccc2)n1` (stereo not given) came in with a Ki of 0.185 µM.
Same read-out and setting: under `O=C(NC1CCC1)C(=O)C(Cc1ccccc1)NC(=O)c1cccnc1-n1ccc(-c2ccccc2)n1` (stereo not given) stands 0.49 µM.
On the same count and under the same terms, in the case of `CCNC(=O)C(=O)C(Cc1ccccc1)NC(=O)c1cccnc1-n1ccc(-c2ccccc2)n1` (stereo not given) it was 0.69 µM; in that of `CC(C)NC(=O)C(=O)C(Cc1ccccc1)NC(=O)c1cccnc1-n1ccc(-c2ccccc2)n1` (stereo not given), 2.6 µM; in that of `O=C(NOCC1CC1)C(=O)C(Cc1ccccc1)NC(=O)c1cccnc1-n1ccc(-c2ccccc2)n1` (stereo not given), 0.09 µM.
On to `CONC(=O)C(=O)C(Cc1ccccc1)NC(=O)c1cccnc1-n1ccc(-c2ccccc2)n1` (stereo not given), for which the IC50 in data set [6] stood at 2.15 µM. In addition, the Ki in data set [1] amounted to 0.12 µM.
The molecule `O=C(NC1CCCC1)C(=O)C(Cc1ccccc1)NC(=O)c1cccnc1-n1ccc(-c2ccccc2)n1` (stereo not given) yielded a Ki in data set [1] of 1.35 µM.
Same read-out and setting: under `N#CCNC(=O)C(=O)C(Cc1ccccc1)NC(=O)c1cccnc1-n1ccc(-c2ccccc2)n1` (stereo not given) stands 0.95 µM; under `CCCNC(=O)C(=O)C(Cc1ccccc1)NC(=O)c1cccnc1-n1ccc(-c2ccccc2)n1` (stereo not given), 0.48 µM.
Same read-out and setting: under `C=CCNC(=O)C(=O)C(Cc1ccccc1)NC(=O)c1cccnc1-n1ccc(-c2ccccc2)n1` (stereo not given) stands 0.47 µM.
On the same count and under the same terms, in the case of `CNC(=O)C(=O)C(Cc1ccccc1)NC(=O)c1cccnc1-n1ccc(-c2ccccc2)n1` (stereo not given) it was 0.38 µM.
Regarding `CN(C)CCONC(=O)C(=O)C(Cc1ccccc1)NC(=O)c1cccnc1-n1ccc(-c2ccccc2)n1` (stereo not given), the Ki in data set [1] came to 1.06 µM.
Still for that read-out and setting: under `O=C(NCCc1ccccc1)C(=O)C(Cc1ccccc1)NC(=O)c1cccnc1-n1ccc(-c2ccccc2)n1` (stereo not given) stands 0.33 µM.
